ChEMBL document CHEMBL1154766, “Synthesis and biological evaluation of new podophyllic aldehyde derivatives with cytotoxic and apoptosis-inducing activities” (2010)
Calls of active or inactive are those of the source. The rule behind the calls is not given here.

Tests used:
A549 = assay: Cytotoxicity against human A549 cells after 72 hrs by SRB assay; format: functional; settings: A549, 72 h
Procedure, shortened: (§1)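 SRB growth assay: 5 × 10³ cells/well in RPMI, attached 18 h drug-free, then compound added in DMSO/H₂O 3:7 for 72 h. Fixed with cold 50% TCA 60 min at 4 °C, stained 0.4% SRB in 1% acetic acid 10 min, bound dye solubilized in Tris, OD 490 nm. GI50 from 100[(T−T0)/(C−T0)] = 50; mean of triplicates.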

MDA-MB-231 = assay: Cytotoxicity against human MDA-MB-231 cells after 72 hrs by SRB assay; format: functional; settings: MDA-MB-231, 72 h; procedure, shortened: as §1
HT-29 [1] = assay: Cytotoxicity against human HT-29 cells after 72 hrs by SRB assay; format: functional; settings: HT-29, 72 h; procedure, shortened: as §1
HT-29 [2] = assay: Cell cycle arrest in human HT-29 cells assessed as accumulation at G2/M phase at 1 uM after 48 hrs by flow cytometry; format: functional
Procedure, shortened: (§2)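 HT-29 cells incubated at 1 μM for 24, 48 or 72 h alongside untreated controls. (3-5) × 10⁵ cells fixed overnight in 70% ethanol at 4 °C, PBS-washed three times, then treated 1 h at room temperature with 1 mg/mL RNase A and 20 μg/mL propidium iodide. DNA content read by flow cytometry; apoptosis taken as % cells in sub-G1 peak. Representative of three independent experiments.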

HT-29 [3] = assay: Induction of apoptosis in human HT-29 cells assessed as accumulation at subG1 phase at 1 uM after 48 hrs by flow cytometry; format: functional; procedure, shortened: as §2
HT-29 [4] = assay: Cell cycle arrest in human HT-29 cells assessed as accumulation at G0/G1 phase at 1 uM after 24 hrs by flow cytometry; format: functional; procedure, shortened: as §2
HT-29 [5] = assay: Induction of apoptosis in human HT-29 cells assessed as accumulation at subG1 phase at 1 uM after 24 hrs by flow cytometry; format: functional; procedure, shortened: as §2
HT-29 [6] = assay: Cell cycle arrest in human HT-29 cells assessed as accumulation at S phase at 1 uM after 24 hrs by flow cytometry; format: functional; procedure, shortened: as §2
HT-29 [7] = assay: Cell cycle arrest in human HT-29 cells assessed as accumulation at S phase at 1 uM after 48 hrs by flow cytometry; format: functional; procedure, shortened: as §2
HT-29 [8] = assay: Cell cycle arrest in human HT-29 cells assessed as accumulation at S phase at 1 uM after 72 hrs by flow cytometry; format: functional; procedure, shortened: as §2
HT-29 [9] = assay: Induction of apoptosis in human HT-29 cells assessed as accumulation at subG1 phase at 1 uM after 72 hrs by flow cytometry; format: functional; procedure, shortened: as §2
HT-29 [10] = assay: Cell cycle arrest in human HT-29 cells assessed as accumulation at G2/M phase at 1 uM after 24 hrs by flow cytometry; format: functional; procedure, shortened: as §2
HT-29 [11] = assay: Cell cycle arrest in human HT-29 cells assessed as accumulation at G0/G1 phase at 1 uM after 72 hrs by flow cytometry; format: functional; procedure, shortened: as §2
HT-29 [12] = assay: Induction of microtubule disruption in human HT-29 cells at 1 uM after 24 hrs; format: cell-based
Procedure, shortened: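 HT-29 cells on poly-L-lysine coverslips exposed to 1 μM for 24 h, washed in HPEM (pH 6.6), fixed with 4% paraformaldehyde 15 min, permeabilized with 0.5% Triton X-100. Anti-α-tubulin mouse monoclonal (1:150, 1 h) then CY3 anti-mouse IgG (1 h, 4 °C); nuclei DAPI-stained; imaged by confocal microscopy. Representative of at least three experiments.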

HT-29 [13] = assay: Cell cycle arrest in human HT-29 cells assessed as accumulation at G2/M phase at 1 uM after 72 hrs by flow cytometry; format: functional; procedure, shortened: as §2
HT-29 [14] = assay: Cell cycle arrest in human HT-29 cells assessed as accumulation at G0/G1 phase at 1 uM after 48 hrs by flow cytometry; format: functional; procedure, shortened: as §2

SMILES | GI50 (A549) | GI50 (MDA-MB-231) | GI50 (HT-29 [1]) | also measured
COc1cc([C@@H]2c3cc4c(cc3[C@H](O)[C@@H](CO)[C@H]2C(=O)OC/C=C/c2ccccc2)OCO4)cc(OC)c1OC [CINNAMYL PICROPODOPHYLLATE] | 200 nM | 180 nM | 150 nM | –
CCCCCCCOC(=O)[C@H]1[C@H](c2cc(OC)c(OC)c(OC)c2)c2cc3c(cc2[C@H](O)[C@H]1CO)OCO3 [HEPTYL PICROPODOPHYLLATE] | 190 nM | 180 nM | 160 nM | –
CCOC(=O)COC(=O)[C@H]1[C@H](c2cc(OC)c(OC)c(OC)c2)c2cc3c(cc2[C@H](O)[C@H]1CO)OCO3 [ETHOXYCARBONYLMETHYL PICROPODOPHYLLATE] | 170 nM | 160 nM | 180 nM | –
COc1cc([C@@H]2c3cc4c(cc3C=C(C=O)[C@H]2C(=O)N2CCCC2)OCO4)cc(OC)c1OC | 6600 nM | 8200 nM | 7300 nM | –
COc1cc([C@@H]2c3cc4c(cc3C=C(C=O)[C@H]2C(=O)OCCCBr)OCO4)cc(OC)c1OC | 130 nM | 170 nM | 140 nM | Activity (HT-29 [2]): 18.1%; Activity (HT-29 [3]): 34.6%; Activity (HT-29 [4]): 46.9%; Activity (HT-29 [5]): 29.2%; Activity (HT-29 [6]): 9.7%; Activity (HT-29 [7]): 8.4%; Activity (HT-29 [8]): 0.3%; Activity (HT-29 [9]): 67.7%; Activity (HT-29 [10]): 14.2%; Activity (HT-29 [11]): 31.6%; Activity (HT-29 [12]): inactive; Activity (HT-29 [13]): 0.4%; Activity (HT-29 [14]): 38.9%
COC(=O)[C@@H]1C(CNc2ccc(C)cc2)=Cc2cc3c(cc2[C@H]1c1cc(OC)c(OC)c(OC)c1)OCO3 | 900 nM | 1500 nM | 800 nM | –
CCOC(=O)[C@H]1[C@H](c2cc(OC)c(OC)c(OC)c2)c2cc3c(cc2[C@H](O)[C@H]1CO)OCO3 [ETHYL PICROPODOPHYLLATE] | 70 nM | 90 nM | 90 nM | –
COc1cc([C@@H]2c3cc4c(cc3C=C(C=O)[C@H]2C(=O)OC/C=C/c2ccccc2)OCO4)cc(OC)c1OC | 32 nM | 130 nM | 36 nM | Activity (HT-29 [2]): 85.3%; Activity (HT-29 [3]): 5.2%; Activity (HT-29 [4]): 1.4%; Activity (HT-29 [5]): 0.4%; Activity (HT-29 [6]): 1.8%; Activity (HT-29 [7]): 4.2%; Activity (HT-29 [8]): 22%; Activity (HT-29 [9]): 33.7%; Activity (HT-29 [10]): 96.4%; Activity (HT-29 [11]): 21.1%; Activity (HT-29 [12]): Active; Activity (HT-29 [13]): 23.2%; Activity (HT-29 [14]): 5.3%
COC(=O)[C@@H]1C(CNc2ccc(OC)cc2)=Cc2cc3c(cc2[C@H]1c1cc(OC)c(OC)c(OC)c1)OCO3 | 1000 nM | 2400 nM | 700 nM | –
COc1ccc(NCC2=Cc3cc4c(cc3[C@@H](c3cc(OC)c(OC)c(OC)c3)[C@@H]2C(=O)N2CCCC2)OCO4)cc1 | 15000 nM | > 17000 nM | 15000 nM | –
CC/N=C/C1=Cc2cc3c(cc2[C@@H](c2cc(OC)c(OC)c(OC)c2)[C@@H]1C(=O)OC)OCO3 | 22 nM | – | 2.2 nM | –
CCCNCC1=Cc2cc3c(cc2[C@@H](c2cc(OC)c(OC)c(OC)c2)[C@@H]1C(=O)OC)OCO3 | 1500 nM | 5500 nM | 1000 nM | –
CCC/N=C/C1=Cc2cc3c(cc2[C@@H](c2cc(OC)c(OC)c(OC)c2)[C@@H]1C(=O)OCc1cc(OC)c(OC)c(OC)c1)OCO3 | 5.2 nM | 130 nM | 4.3 nM | –
CCCNCC1=Cc2cc3c(cc2[C@@H](c2cc(OC)c(OC)c(OC)c2)[C@@H]1C(=O)OCc1cc(OC)c(OC)c(OC)c1)OCO3 | 1900 nM | 6400 nM | 2000 nM | –
CCNCC1=Cc2cc3c(cc2[C@@H](c2cc(OC)c(OC)c(OC)c2)[C@@H]1C(=O)OC)OCO3 | 700 nM | 2600 nM | 400 nM | –
CCC/N=C/C1=Cc2cc3c(cc2[C@@H](c2cc(OC)c(OC)c(OC)c2)[C@@H]1C(=O)OC)OCO3 | 41 nM | 1300 nM | 41 nM | –
